From ChEMBL document CHEMBL1150592, “New antimicrobial cycloartane triterpenes from Acalypha communis” (2002)
Converted amounts (≈) assume the structure as drawn. The source made the active and inactive calls. The rule behind the calls is not given here.

Tests used:
[1] = system: Enterococcus faecium; assay: Antimicrobial activity against vancomycin-resistant Enterococcus faecium 379 after 18 to 20 hrs by standard broth microdilution method; format: functional
Procedure, shortened: (§1)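 Broth microdilution: 5 μL overnight culture (1 × 10⁷ to 5 × 10⁷ CFU/ml) added to 0.1 mL broth containing drug at 0.03–128 μg/mL. Incubated 18–20 h at 37 °C. MIC = lowest concentration preventing visual turbidity. Strains from an in-house laboratory collection.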

[2] = system: Escherichia coli; assay: Antimicrobial activity against Escherichia coli imp 389 after 18 to 20 hrs by standard broth microdilution method; format: functional
Procedure, shortened: (§2)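 Broth microdilution in polystyrene plates. Each well held 0.1 mL of broth medium with drug at 0.03–128 μg/mL and received 5 μL of overnight broth culture adjusted to 1 × 10⁷ to 5 × 10⁷ CFU/ml. Plates were incubated 18–20 h at 37 °C. MIC was the lowest concentration with no visible turbidity. Strains came from a laboratory collection.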

[3] = system: Staphylococcus aureus; assay: Antimicrobial activity against methicillin-resistant Staphylococcus aureus 310 after 18 to 20 hrs by standard broth microdilution method; format: functional; procedure, shortened: as §1
[4] = system: Bacillus subtilis; assay: Antimicrobial activity against Bacillus subtilis PY79 after 18 to 20 hrs by standard broth microdilution method; format: functional; procedure, shortened: as §2
[5] = system: Staphylococcus aureus; assay: Antimicrobial activity against Staphylococcus aureus 375 after 18 to 20 hrs by standard broth microdilution method; format: functional; procedure, shortened: as §2
[6] = system: Staphylococcus aureus; assay: Antimicrobial activity against Staphylococcus aureus Smith infected in CD1 mouse after 7 days; format: functional; conditions: 168 h
Procedure, shortened: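 Female CD-1 mice (20 ± 2 g) infected intraperitoneally with bacteria in broth or ~5% mucin, inoculum lethal to 95–100% of untreated mice within 48 h. Single dose given 0.5 h post-infection. Seven-day survival from three or four tests (five dose levels, five mice per level) pooled; ED50 by probit analysis.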

[7] = system: Staphylococcus aureus; assay: Antimicrobial activity against Staphylococcus aureus Smith infected in CD1 mouse at 64 mg/kg after 7 days; format: functional, organism-based; design: dose 64 mg/kg
Procedure, shortened: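 Female CD-1 mice weighing 20 ± 2 g were infected intraperitoneally with bacteria suspended in broth or in about 5% mucin, at an inoculum lethal to 95–100% of untreated mice within 48 h. A single drug dose was given 0.5 h after infection. Survival was scored at day 7, using five animals per dose level and three or four separate tests pooled.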

CC1(C)S[C@@H]2[C@H](NC(=O)Cc3ccccc3)C(=O)N2[C@H]1C(=O)O [PENICILLIN G]
MIC [1]: 128 mg/L (≈ 383 µM)
MIC [2]: 2 mg/L (≈ 5.98 µM)
MIC [3]: 128 mg/L (≈ 383 µM)
MIC [4]: 8 mg/L (≈ 23.9 µM)
MIC [5]: 0.06 mg/L (≈ 0.179 µM)

CC(C)=CCC[C@@H](C)[C@H]1[C@H](O)C[C@@]2(C)[C@@H]3CC[C@H]4[C@](C)(C(=O)O)[C@@H](O)C[C@H](O)[C@@]45C[C@@]35CC[C@]12C
MIC [1]: 8 mg/L (≈ 16.4 µM)
MIC [2]: 64 mg/L (≈ 131 µM)
MIC [3]: 64 mg/L (≈ 131 µM)
MIC [4]: 32 mg/L (≈ 65.5 µM)
MIC [5]: 32 mg/L (≈ 65.5 µM)

CN[C@H](CC(C)C)C(=O)N[C@H]1C(=O)N[C@@H](CC(N)=O)C(=O)N[C@H]2C(=O)N[C@H]3C(=O)N[C@H](C(=O)N[C@H](C(=O)O)c4cc(O)cc(O)c4-c4cc3ccc4O)[C@H](O)c3ccc(c(Cl)c3)Oc3cc2cc(c3O[C@@H]2O[C@H](CO)[C@@H](O)[C@H](O)[C@H]2O[C@H]2C[C@](C)(N)[C@H](O)[C@H](C)O2)Oc2ccc(cc2Cl)[C@H]1O [VANCOMYCIN]
ED50 [6]: 1 mg/kg

CC(C)=CCC[C@@H](C)[C@H]1C[C@H](O)[C@@]2(C)[C@@H]3CC[C@H]4[C@](C)(C(=O)O)[C@@H](O)C[C@H](O)[C@@]45C[C@@]35CC[C@]12C
MIC [1]: 32 mg/L (≈ 65.5 µM)
MIC [2]: > 128 mg/L
MIC [3]: 128 mg/L (≈ 262 µM)
MIC [4]: 64 mg/L (≈ 131 µM)
MIC [5]: 32 mg/L (≈ 65.5 µM)

C=C(CC[C@@H](C)[C@H]1[C@@H](O)C[C@@]2(C)[C@@H]3[C@@H](O)C[C@H]4[C@](C)(C(=O)O)[C@@H](O)CC[C@@]45C[C@@]35CC[C@]12C)C(C)C
MIC [1]: 8 mg/L (≈ 15.9 µM)
MIC [2]: > 128 mg/L
MIC [3]: > 128 mg/L
MIC [4]: 16 mg/L (≈ 31.8 µM)
ED50 [7]: inactive
MIC [5]: 16 mg/L (≈ 31.8 µM)
